In the library only some 3.7% were active in any assay of this set; here they are far more common.
KCNQ1 act – potentiators or activators of KCNQ1 channel, primary screen, cell-based, thallium flux, high-throughput. 0.35% of 310,000 active. CHO-K1 KCNQ1, thallium flux FluxOR fluorescence; active compounds read high. AID 2648, 2010. Potassium voltage-gated channel subfamily KQT member 1 (Homo sapiens), P51787. B-score at 10 µM;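 active = fluorescence ratio B-score, a plate-corrected score, at least three library SD, with initial intensity B-score within 5 SD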
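Material: CHO-K1 cells stably expressing KCNQ1. Medium: assay buffer for compound exposure, DMSO matched across wells. Reagent: K+/Tl+ depolarizing stimulus. Compound dosing: single-concentration screen. Times: 37 °C overnight plating, 90-min dark dye load, 20-min compound pretreatment. Technique: FluxOR Tl+ flux fluorescence.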
KCNQ1 inh – inhibitors of human KCNQ1 channel, primary screen, cell-based, thallium flux, high-throughput; CHO-K1 KCNQ1, FluxOR thallium flux fluorescence; active compounds read high; B-score at 10 µM; 1.3% of 310,000 active; AID 2642, 2010;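 active = compounds whose thallium flux B-score, printed positive for inhibition, exceeds three library SD while starting fluorescence stays within three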;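 also: channel opened by potassium depolarization with thallium stimulus after 20 min compound exposure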
KCNK3 inh – human KCNK3 channel inhibitors, primary screen, CHO cells, FluxOR thallium flux, B-score; Potassium channel subfamily K member 3 (Homo sapiens), O14649; FluxOR fluorescence; active compounds read low; B-score at 10 µM; 0.84% of 340,000 active;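 active = B-score under library mean minus 4 SD, starting fluorescence ratio at most library mean plus 5 SD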;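 also: more negative B-score means stronger inhibition of thallium flux through KCNK3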
KCNK9 block – KCNK9 potassium channel inhibitors, primary screen, HEK293 cells, thallium flux; B-score at 10 µM; Potassium channel subfamily K member 9 (Homo sapiens), Q9NPC2; AID 488922, 2010; FluxOR thallium flux fluorescence; active compounds read low; 1.2% of 310,000 active;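 active = ratio B-score over 3 SD below the library mean, with starting fluorescence within 5 SD of its mean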;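 also: negative B-score means less thallium flux so channel inhibition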
Kir21 block – inhibitors of mouse Kir2.1 inward-rectifier potassium channel; HEK293-Kir2.1, FluxOR thallium flux fluorescence; active compounds read low; B-score at 10 µM; 0.85% of 310,000 active; AID 1672, 2009;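 active = fluorescence ratio B-score at or below minus 3 SD of library scores, with starting-brightness B-score within 2 SD, cut at about -4.2 in these data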;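 also: channel flux triggered by added potassium and thallium sulfate stimulus; B-score of peak minus minimum fluorescence over baseline after thallium stimulus; more negative B-score means stronger Kir2.1 block with less thallium influx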
hERG rescue – hERG rescue from dofetilide block, primary screen, cell-based, CHO-hERG, FluxOR thallium flux, dofetilide IC70; dofetilide IC70 present; activation (rescue from dofetilide block), less the hit threshold, % at 10 µM; Voltage-gated inwardly rectifying potassium channel KCNH2 (Homo sapiens), Q12809; 0.51% of 310,000 active;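 active = activation above the mean of controls blocked by dofetilide plus 5 SD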;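 also: thallium influx through hERG after potassium depolarization seen as dye fluorescence rise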
Hits are given with their value; 0 = inactive; - = not tested or not shown.

SMILES	KCNQ1 act	KCNQ1 inh	KCNK3 inh	KCNK9 block	Kir21 block	hERG rescue
CCOC(=O)Cc1csc(NC(=S)NC(=O)c2ccc(Cl)cc2)n1	17	0	0	0	0	7.3
O=C(Nc1ccc(SC(F)F)cc1)c1ccc2c(=O)n3c(nc2c1)CCC3	-	-	0	-	-	-
CCOc1ccc(CCNC(=O)c2ccc(CS(=O)Cc3ccc(Cl)cc3)o2)cc1 (centres undefined)	0	0	0	0	0	0
Cc1noc(C)c1COc1cccc(C(=O)Nc2ccc3c(c2)OCO3)c1	0	0	0	0	0	0
Cc1cc(=O)oc(C)c1C(=O)Nc1ccc(F)cc1	0	0	0	0	0	0
COc1cccc(OCc2nnc(SCC(=O)OC3CCCCC3)n2C)c1	0	0	0	0	-4.8	0
COc1ccc(-c2ccc(/C=N/NC(=O)c3cccnc3)o2)c([N+](=O)[O-])c1	0	0	0	0	0	16
Cc1c(OCC(=O)NC2CC(C)(C)NC(C)(C)C2)ccc2c3c(c(=O)oc12)CCC3	0	0	0	0	-4.6	0
C#CCN(C(=O)c1cc(COc2cccc(C(F)(F)F)c2)on1)C1CCCCC1	0	0	0	0	0	0
COCCCNC(=S)N/N=C/c1ccc(OC)c(Br)c1	0	0	0	0	0	0
CC(C)(C)C(=O)NNC(=O)c1cc(C(C)(C)C)nn1Cc1ccccc1	0	0	0	0	0	0
C/C=C(/C)C(=O)O[C@@H]1c2c(ccc3ccc(=O)oc23)OC(C)(C)[C@@H]1OC(=O)/C(C)=C\C	0	0	0	-7.4	0	0
CCCCNC(=O)C1CCN(Cc2ccc(OCc3ccccc3)c(OC)c2)CC1	0	0	0	0	0	0
Cc1ccccc1CN1C(=O)/C(=C\c2ccc(C(=O)NCCN3CCOCC3)cc2)Sc2ccccc21	0	0	0	0	0	0
c1ccc(CCCNc2ncnc3nc[nH]c23)cc1	0	0	0	0	0	6.0
CSCC[C@H](N)C(=O)NC[C@H]1O[C@@H](n2cnc3c(N)ncnc32)[C@H](O)[C@@H]1O	-	-	0	-	-	-
Cc1nnc(Sc2cc(NCCCO)c([N+](=O)[O-])c3nonc23)s1	0	10	0	-7.2	-7.1	0
O=[N+]([O-])c1ccc(N=Nc2c(Cl)cc(O)cc2Cl)cc1	0	8	0	0	-6.9	0
O=C(O)C1CC2C3CC(C(=O)O)C(C3)C2C1 (centres undefined)	-	-	0	-	-	-
CCC(C)NC(=O)CSc1ccc(S(=O)(=O)N2CCN(Cc3ccccc3)CC2)cn1 (centres undefined)	-	-	0	-	-	-
Cc1nnc(SCc2nnc(-c3cccs3)o2)n1Cc1ccccc1	0	0	0	0	0	0
COc1ccc2cnn(CCOc3cc(C)ccc3C(C)C)c(=O)c2c1OC	0	0	0	0	-4.8	0
CCCCN(CCCC)CCNC(=O)CN1C(=O)COc2ccc(S(=O)(=O)N3CCC(C)CC3)cc21	0	0	0	0	0	0
Cc1cc(C)c(C(=O)NC2CCCc3c2cnn3-c2ccc(C)c(C)c2)c(=O)[nH]1 (centres undefined)	0	0	0	0	0	0
Cc1ccc(S(=O)(=O)NC(CC(C)C)C(=O)Oc2ccc3c4c(c(=O)oc3c2)CCC4)cc1 (centres undefined)	0	6	0	0	0	0
SMILES	KCNQ1 act	KCNQ1 inh	KCNK3 inh	KCNK9 block	Kir21 block	hERG rescue
CCCSc1nc(C)cc(C)c1S(=O)(=O)c1ccccc1C	0	0	0	-7.5	0	0
c1ccc(Nc2c(-c3ccco3)nc3ccccn23)cc1	0	0	0	0	0	0
COc1ccccc1Nc1nc(-c2cccc([N+](=O)[O-])c2)cs1	0	0	0	0	0	0
N#CC1=C(N)SC(N)=C(C#N)C1CCC1CCCCC1	0	9	-	0	0	0
COCCN(C(=O)c1cc(-c2ccco2)nc2ccccc12)c1c(N)n(Cc2ccccc2)c(=O)[nH]c1=O	-	-	0	-	-	-
O=C(Nc1ccc(Cl)cn1)c1cc2c(s1)-c1ccccc1OC2	0	0	0	0	0	0
CC(C)C1CC(CCNCc2ccc(N(C)C)cc2)(c2ccccc2)CCO1 (centres undefined)	0	0	0	0	0	0
Cc1sc2ncn(CC(=O)N3CCN(c4ccccn4)CC3)c(=O)c2c1S(=O)(=O)N1CCC(C)CC1	0	0	0	0	0	0
COc1ccc(C(c2nnnn2C2CCCCC2)N2CCN(c3ccc(OC)cc3)CC2)cc1 (centres undefined)	0	0	0	0	0	0
CCOc1cc(/C=N/NC(=O)c2ccc(O)cc2)ccc1Oc1nc(Cl)ncc1F	0	0	0	-7.8	0	0
O=C(CN1C(=O)CSCC1=O)Nc1ccc2c(c1)OCO2	0	0	0	0	0	4.7
CC(C)COC(=O)/C(C#N)=C/c1c[nH]c2ccccc12	0	0	0	-7.3	0	0
CCN(CC)C(=O)Cn1cc(C(=O)C(=O)N2CC=C(c3ccccc3)CC2)c2ccccc21	0	0	0	0	0	37.9
CON/C=N/C(=S)Nc1ncc(C(F)(F)F)cc1Cl	51	0	0	0	0	15
Cc1ccccc1N1C(=O)c2cccc3c(N(C)CCO)ccc(c23)C1=O	0	0	0	0	0	0
CCCOC(=O)c1cc(NC(=O)/C=C/c2ccccc2)ccc1O	0	0	-	-9.4	0	0
CC(C)CC(COCc1ccc(C(F)(F)F)cc1)N1CCN(C(=O)c2ccc(C(F)(F)F)cc2)CCC1=O (centres undefined)	0	0	0	-7.13	0	0
CCOC(=O)c1sc(NC(=O)CSc2nnc(C)s2)c(C(=O)OCC)c1C	0	0	0	-6.8	0	0
COc1ccc(C(CCNCc2ccc(OC(C)C)cc2)C(C)C)cc1 (centres undefined)	0	0	0	0	-4.5	0
CCSc1nnc(-c2ccc(C)cc2)c2ccccc12	0	0	0	-7	0	0
